Measurements taken from ChEMBL document CHEMBL1138791, “Acyl sulfonamide anti-proliferatives: benzene substituent structure-activity relationships for a novel class of antitumor agents” (J Med Chem, 2004).

Key:
L1210 [1] = assay: Diameter of zone of inhibition for cell colony formation of leukemia L1210 at the dose of 200 ug; assay type: functional, Mus musculus
Outline: (§1)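 Soft agar disk diffusion: leukemia (L1210), solid tumor (HCT116, or colon H15) and normal fibroblast cells seeded in soft agar in separate 60 mm dishes. Compound applied to a filter paper disk (dose in μg/disk) set on the agar. Colony-formation inhibition zones read after 6–7 days at 37 °C. 200 zone units = 6.5 mm; 950 = total inhibition; a range marks partial colony shrinkage. n > 2 unless noted.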

HCT-116 [2] = assay: Diameter of zone of inhibition for cell colony formation of solid tumor HCT116 at the dose of 200 ug; assay type: functional, Homo sapiens
Outline: (§2)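 HCT116, L1210 leukaemia and normal fibroblast cells were seeded in soft agar in separate 60 mm dishes. The compound was applied to a filter-paper disk laid on the agar. Colony-formation inhibition zones were read after 6–7 days at 37 °C and expressed in zone units (200 units = 6.5 mm; 950 = total inhibition; 0 = none). n > 2 unless otherwise indicated.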

[3] = Diameter of zone of inhibition for cell colony formation of normal fibroblast at the dose of 200 ug; Range is 0-4.875; assay type: functional, Homo sapiens; outline: as §1
L1210 [4] = assay: Diameter of zone of inhibition for cell colony formation of leukemia L1210 at the dose of 210 ug; assay type: functional, Mus musculus; outline: as §1
HCT-116 [5] = assay: Diameter of zone of inhibition for cell colony formation of solid tumor HCT116 at the dose of 210 ug; assay type: functional, Homo sapiens; outline: as §2
[6] = Diameter of zone of inhibition for cell colony formation of normal fibroblast at the dose of 210 ug; Range is 0-2.6; assay type: functional, Homo sapiens; outline: as §1
[7] = Diameter of zone of inhibition for cell colony formation of solid tumor H15 at the dose of 210 ug; assay type: functional, Homo sapiens; outline: as §1
Mus musculus [8] = assay: Tumor growth delay of human HCT116 colorectal carcinoma in mice after intravenous administration at dose of 32 mg/kg; assay type: functional
Outline: (§3)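 Female nude mice were implanted with HCT116 tumour tissue from donor mice and randomized once tumours averaged 100 mm3. The sodium salt in saline (pH 7.4) was given by iv bolus on days 1–5 and 8–12. Tumour volumes were recorded twice weekly. TGD = T − C, the time to reach 500 mm3 taken from a fitted tumour-growth model.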

Mus musculus [9] = assay: Tumor growth delay of human HCT116 colorectal carcinoma in mice after intravenous administration at dose of 63 mg/kg; assay type: functional; outline: as §3
[10] = Diameter of zone of inhibition for cell colony formation of normal fibroblast at the dose of 210 ug; Range is 0-11.375; assay type: functional, Homo sapiens; outline: as §1

Row | Structure (SMILES) | Inhibition (L1210 [1]) [mm] | Inhibition (HCT-116 [2]) [mm] | Inhibition [3] [mm] | Inhibition (L1210 [4]) [mm] | Inhibition (HCT-116 [5]) [mm] | Inhibition [6] [mm] | Inhibition [7] [mm] | Growth delay (Mus musculus [8]) [days] | Growth delay (Mus musculus [9]) [days] | Inhibition [10] [mm]
1 | O=C(NS(=O)(=O)c1ccc(Cl)cc1)c1ccc(Cl)c(Cl)c1 | 6.5 | 13 | 4.87 | – | – | – | – | – | – | –
2 | O=C(NS(=O)(=O)c1ccc(Cl)cc1)c1cc(Cl)cc(Cl)c1 | – | – | – | 4.87 | 10.72 | 2.6 | – | – | – | –
3 | O=C(NS(=O)(=O)c1ccc(Cl)cc1)c1ccc(Br)cc1Cl | – | – | – | 6.5 | – | – | 14.95 | 12 | 23 | 11.37
